Source: ChEMBL document CHEMBL3877264, “Quinolidene-rhodanine conjugates: Facile synthesis and biological evaluation” (Eur J Med Chem, 2017)
≈ marks a conversion by molar mass, not a printed value.

Experiments:
Type in all cases: functional
[1] = Antifungal activity against Fusarium oxysporum NCIM 1332 by standard agar method
Method in brief: (§1)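 MICs determined by standard agar method; DMSO as solvent control.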

Staphylococcus aureus [2] = assay: Growth inhibition of Staphylococcus aureus NCIM 2010 at 30 ug/ml measured after 12 hrs relative to control; settings: NCIM 2010, 12 h, read-out: GI
Method in brief: (§2)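 Bacteria grown in LB at 37 °C and 180 rpm to OD 1. Compounds added to wells, then 0.1% inoculum of 1 OD culture (620 nm). Growth read as OD at 620 nm after 8 h for gram-negative and after 12 h for gram-positive strains.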

Bacillus subtilis [3] = assay: Growth inhibition of Bacillus subtilis NCIM 2079 at 30 ug/ml measured after 12 hrs relative to control; settings: NCIM 2079, 12 h, read-out: GI; method in brief: as §2
Staphylococcus aureus [4] = assay: Growth inhibition of Staphylococcus aureus NCIM 2010 at 10 ug/ml measured after 12 hrs relative to control; settings: NCIM 2010, 12 h, read-out: GI; method in brief: as §2
Staphylococcus aureus [5] = assay: Growth inhibition of Staphylococcus aureus NCIM 2010 at 3 ug/ml measured after 12 hrs relative to control; settings: NCIM 2010, 12 h, read-out: GI; method in brief: as §2
Bacillus subtilis [6] = assay: Growth inhibition of Bacillus subtilis NCIM 2079 at 10 ug/ml measured after 12 hrs relative to control; settings: NCIM 2079, 12 h, read-out: GI; method in brief: as §2
Bacillus subtilis [7] = assay: Growth inhibition of Bacillus subtilis NCIM 2079 at 3 ug/ml measured after 12 hrs relative to control; settings: NCIM 2079, 12 h, read-out: GI; method in brief: as §2
Escherichia coli [8] = assay: Growth inhibition of Escherichia coli NCIM 2688 at 30 ug/ml measured after 8 hrs relative to control; settings: NCIM 2688, 8 h, read-out: GI; method in brief: as §2
Escherichia coli [9] = assay: Growth inhibition of Escherichia coli NCIM 2688 at 10 ug/ml measured after 8 hrs relative to control; settings: NCIM 2688, 8 h, read-out: GI; method in brief: as §2
Escherichia coli [10] = assay: Growth inhibition of Escherichia coli NCIM 2688 at 3 ug/ml measured after 8 hrs relative to control; settings: NCIM 2688, 8 h, read-out: GI; method in brief: as §2
Pseudomonas fluorescens [11] = assay: Growth inhibition of Pseudomonas fluorescens NCIM 2036 at 30 ug/ml measured after 8 hrs relative to control; settings: NCIM 2036, 8 h, read-out: GI; method in brief: as §2
Pseudomonas fluorescens [12] = assay: Growth inhibition of Pseudomonas fluorescens NCIM 2036 at 10 ug/ml measured after 8 hrs relative to control; settings: NCIM 2036, 8 h, read-out: GI; method in brief: as §2
Pseudomonas fluorescens [13] = assay: Growth inhibition of Pseudomonas fluorescens NCIM 2036 at 3 ug/ml measured after 8 hrs relative to control; settings: NCIM 2036, 8 h, read-out: GI; method in brief: as §2
Escherichia coli [14] = assay: Antibacterial activity against Escherichia coli NCIM 2688 measured after 8 hrs; settings: NCIM 2688, 8 h; method in brief: as §2
Pseudomonas fluorescens [15] = assay: Antibacterial activity against Pseudomonas fluorescens NCIM 2036 measured after 8 hrs; settings: NCIM 2036, 8 h; method in brief: as §2
Staphylococcus aureus [16] = assay: Antibacterial activity against of Staphylococcus aureus NCIM 2010 measured after 12 hrs; settings: NCIM 2010, 12 h; method in brief: as §2
Bacillus subtilis [17] = assay: Antibacterial activity against Bacillus subtilis NCIM 2079 measured after 12 hrs; settings: NCIM 2079, 12 h; method in brief: as §2
[18] = tested on: Mycobacterium tuberculosis; assay: Growth inhibition of Mycobacterium bovis BCG ATCC 35743 at dormant stage at 30 ug/ml measured after 12 days by nitrate reductase dye based two fold dilution method relative to control; settings: BCG str. ATCC 35743, 288 h, read-out: GI
Method in brief: (§3)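 M. bovis BCG was grown in Dubos medium and assayed in Mycobacterium pheli minimal medium (pH 6.6), with compounds from DMSO stocks. Incubation lasted 8 days for active and 12 days for dormant cultures. Viability was read by nitrate reductase at 540 nm against cell-free blanks, with vehicle set as 100% growth. Primary screen was at 30, 10 and 3 µg/ml, in triplicate, mean ± SD. MIC was taken from dose-response curves.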

[19] = tested on: Mycobacterium tuberculosis; assay: Growth inhibition of Mycobacterium bovis BCG ATCC 35743 at dormant stage at 10 ug/ml measured after 12 days by nitrate reductase dye based two fold dilution method relative to control; settings: BCG str. ATCC 35743, 288 h, read-out: GI; method in brief: as §3
[20] = tested on: Mycobacterium tuberculosis; assay: Growth inhibition of Mycobacterium bovis BCG ATCC 35743 at dormant stage at 3 ug/ml measured after 12 days by nitrate reductase dye based two fold dilution method relative to control; settings: BCG str. ATCC 35743, 288 h, read-out: GI; method in brief: as §3
[21] = tested on: Mycobacterium tuberculosis; assay: Growth inhibition of Mycobacterium bovis BCG ATCC 35743 at active stage measured after 8 days by nitrate reductase dye based two fold dilution method; settings: BCG str. ATCC 35743, 192 h; method in brief: as §3
[22] = tested on: Mycobacterium tuberculosis; assay: Growth inhibition of Mycobacterium tuberculosis H37Ra ATCC 25177 at dormant stage measured after 12 days by XTT dye based two fold dilution method; settings: H37Ra ATCC 25177, 288 h
Method in brief: (§4)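 MTB H37Ra was grown in Dubos medium, then exposed in Mycobacterium pheli minimal medium (pH 6.6) to compounds dissolved in DMSO. The assay ended on day 8 (active) or day 12 (dormant). Viable cells were measured by XTT reduction menadione assay at 470 nm, blank-corrected, relative to vehicle control. Triplicates were expressed as mean ± SD. MIC came from dose-response curves.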

[23] = tested on: Mycobacterium tuberculosis; assay: Growth inhibition of Mycobacterium bovis BCG ATCC 35743 at dormant stage measured after 12 days by nitrate reductase dye based two fold dilution method; settings: BCG str. ATCC 35743, 288 h; method in brief: as §3
[24] = tested on: Mycobacterium tuberculosis; assay: Growth inhibition of Mycobacterium tuberculosis H37Ra ATCC 25177 at active stage measured after 8 days by XTT dye based two fold dilution method; settings: H37Ra ATCC 25177, 192 h; method in brief: as §4
Aspergillus flavus = assay: Antifungal activity against Aspergillus flavus NCIM 539 by standard agar method; method in brief: as §1
Aspergillus niger = assay: Antifungal activity against Aspergillus niger NCIM 1196 by standard agar method; method in brief: as §1
Candida albicans = assay: Antifungal activity against Candida albicans NCIM 3471 by standard agar method; method in brief: as §1
[25] = Antifungal activity against Cryptococcus neoformans NCIM 576 by standard agar method; method in brief: as §1

Structure (SMILES) | MIC [1] | inhibition of growth at 30 µg/mL (Staphylococcus aureus [2]) | inhibition of growth at 30 µg/mL (Bacillus subtilis [3]) | inhibition of growth at 10 µg/mL (Staphylococcus aureus [4]) | inhibition of growth at 3 µg/mL (Staphylococcus aureus [5]) | inhibition of growth at 10 µg/mL (Bacillus subtilis [6]) | inhibition of growth at 3 µg/mL (Bacillus subtilis [7]) | inhibition of growth at 30 µg/mL (Escherichia coli [8]) | inhibition of growth at 10 µg/mL (Escherichia coli [9]) | inhibition of growth at 3 µg/mL (Escherichia coli [10]) | inhibition of growth at 30 µg/mL (Pseudomonas fluorescens [11]) | inhibition of growth at 10 µg/mL (Pseudomonas fluorescens [12]) | inhibition of growth at 3 µg/mL (Pseudomonas fluorescens [13]) | MIC (Escherichia coli [14]) | MIC (Pseudomonas fluorescens [15]) | MIC (Staphylococcus aureus [16]) | MIC (Bacillus subtilis [17]) | inhibition of growth at 30 µg/mL [18] | inhibition of growth at 10 µg/mL [19] | inhibition of growth at 3 µg/mL [20] | also measured
CCOc1ccc2nc(Cl)c(/C=C3\SC(=S)N(CC(=O)O)C3=O)cc2c1 | 150 µg/mL (≈ 367 µM) | -9.57% | -2.41% | -13.4% | 2.94% | -0.253% | -12.7% | 71.9% | 18.5% | 5.91% | 4.87% | 24.4% | -5.49% | > 30 µg/mL | > 30 µg/mL | > 30 µg/mL | > 30 µg/mL | 9.17% | 24.8% | 26.3% | IC50 [21]: > 30 µg/mL; IC90 [21]: > 30 µg/mL; IC50 [22]: > 30 µg/mL; IC90 [22]: > 30 µg/mL; IC50 [23]: > 30 µg/mL; IC90 [23]: > 30 µg/mL; IC50 [24]: > 30 µg/mL; IC90 [24]: > 30 µg/mL; MIC (Aspergillus flavus): 100 µg/mL (≈ 245 µM); MIC (Aspergillus niger): 125 µg/mL (≈ 306 µM)
COc1ccc2nc(Cl)c(/C=C3\SC(=S)N(CC(=O)O)C3=O)cc2c1 | 125 µg/mL (≈ 317 µM) | -35.7% | -33.3% | -25.4% | -29.3% | -37.3% | -37% | -50.9% | -19.5% | -23.7% | -6.43% | 0.664% | -4.12% | > 30 µg/mL | > 30 µg/mL | > 30 µg/mL | > 30 µg/mL | 32% | 27.3% | 6.02% | IC50 [21]: > 30 µg/mL; IC90 [21]: > 30 µg/mL; IC50 [22]: > 30 µg/mL; IC90 [22]: > 30 µg/mL; IC50 [23]: > 30 µg/mL; IC90 [23]: > 30 µg/mL; IC50 [24]: > 30 µg/mL; IC90 [24]: > 30 µg/mL; MIC (Candida albicans): 150 µg/mL (≈ 380 µM); MIC (Aspergillus flavus): 200 µg/mL (≈ 507 µM); MIC [25]: 150 µg/mL (≈ 380 µM)
